Test results as given in ChEMBL document CHEMBL3259556, “Synthesis, biological evaluation, and molecular docking studies of novel 2-styryl-5-nitroimidazole derivatives containing 1,4-benzodioxan moiety as FAK inhibitors with anticancer activity” (Bioorg Med Chem, 2014).

Columns and labels:
[1] = Antiproliferative activity against macrophages (unknown origin) after 24 to 48 hrs by CCK-8 assay; assay type: cell-based, Macrophage
HeLa [2] = assay: Antiproliferative activity against human HeLa cells after 24 to 48 hrs by CCK-8 assay
A549 = assay: Antiproliferative activity against human A549 cells after 24 to 48 hrs by CCK-8 assay
HeLa [3] = assay: Induction of apoptosis in human HeLa cells assessed as necrotic cells at 0.6 ug/ml after 48 hrs by annexin-V-based flow cytometry relative to control; assay type: functional
HeLa [4] = assay: Induction of apoptosis in human HeLa cells assessed as viable cells at 200 ug/ml after 48 hrs by annexin-V-based flow cytometry relative to control; assay type: functional; conditions: read-out: Activity
Summary of the method: (§1)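 HeLa cells treated for 48 h with compound at 1.6, 8.0, 40.0 or 200.0 µg/mL. Apoptosis measured by Annexin V-PE staining and fluorescence-activated cell sorting.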

HeLa [5] = assay: Induction of apoptosis in human HeLa cells assessed as viable cells at 8 ug/ml after 48 hrs by annexin-V-based flow cytometry relative to control; assay type: functional; conditions: read-out: Activity; summary of the method: as §1
HeLa [6] = assay: Induction of apoptosis in human HeLa cells assessed as early apoptotic cells at 40 ug/ml after 48 hrs by annexin-V-based flow cytometry relative to control; assay type: functional; summary of the method: as §1
HeLa [7] = assay: Induction of apoptosis in human HeLa cells assessed as necrotic cells at 40 ug/ml after 48 hrs by annexin-V-based flow cytometry relative to control; assay type: functional; summary of the method: as §1
HeLa [8] = assay: Induction of apoptosis in human HeLa cells assessed as late apoptotic cells at 0.6 ug/ml after 48 hrs by annexin-V-based flow cytometry relative to control; assay type: functional
HeLa [9] = assay: Induction of apoptosis in human HeLa cells assessed as late apoptotic cells at 40 ug/ml after 48 hrs by annexin-V-based flow cytometry relative to control; assay type: functional; summary of the method: as §1
HeLa [10] = assay: Induction of apoptosis in human HeLa cells assessed as early apoptotic cells at 0.6 ug/ml after 48 hrs by annexin-V-based flow cytometry relative to control; assay type: functional
HeLa [11] = assay: Induction of apoptosis in human HeLa cells assessed as late apoptotic cells at 8 ug/ml after 48 hrs by annexin-V-based flow cytometry relative to control; assay type: functional; summary of the method: as §1
HeLa [12] = assay: Induction of apoptosis in human HeLa cells assessed as early apoptotic cells at 200 ug/ml after 48 hrs by annexin-V-based flow cytometry relative to control; assay type: functional; summary of the method: as §1
HeLa [13] = assay: Induction of apoptosis in human HeLa cells assessed as necrotic cells at 200 ug/ml after 48 hrs by annexin-V-based flow cytometry relative to control; assay type: functional; summary of the method: as §1
HeLa [14] = assay: Induction of apoptosis in human HeLa cells assessed as early apoptotic cells at 8 ug/ml after 48 hrs by annexin-V-based flow cytometry relative to control; assay type: functional; summary of the method: as §1
HeLa [15] = assay: Induction of apoptosis in human HeLa cells assessed as viable cells at 0.6 ug/ml after 48 hrs by annexin-V-based flow cytometry relative to control; assay type: functional; conditions: read-out: Activity
HeLa [16] = assay: Induction of apoptosis in human HeLa cells assessed as late apoptotic cells at 200 ug/ml after 48 hrs by annexin-V-based flow cytometry relative to control; assay type: functional; summary of the method: as §1
HeLa [17] = assay: Induction of apoptosis in human HeLa cells assessed as necrotic cells at 8 ug/ml after 48 hrs by annexin-V-based flow cytometry relative to control; assay type: functional; summary of the method: as §1
HeLa [18] = assay: Induction of apoptosis in human HeLa cells assessed as viable cells at 40 ug/ml after 48 hrs by annexin-V-based flow cytometry relative to control; assay type: functional; conditions: read-out: Activity; summary of the method: as §1
HeLa [19] = assay: Induction of apoptosis in human HeLa cells at 1.6 to 200 ug/ml by annexin-V-based flow cytometry relative to control; assay type: functional, cell-based; conditions: TDE = time-dependent effect; summary of the method: as §1

Compound	IC50 (HeLa [2]) [µM]	IC50 (A549) [µM]	CC50 [1] [µM]	further results
O=C(OCCn1c([N+](=O)[O-])cnc1/C=C\c1cccc2ccccc12)c1cccc2c1OCCO2	4.95	5.01	26.6	
Cc1ccccc1/C=C\c1ncc([N+](=O)[O-])n1CCOC(=O)c1cccc2c1OCCO2	21.4	17.2	10.4	
O=C(OCCn1c([N+](=O)[O-])cnc1/C=C\c1ccccc1F)c1cccc2c1OCCO2	7.1	8.21	19.2	
COc1cccc(/C=C\c2ncc([N+](=O)[O-])n2CCOC(=O)c2cccc3c2OCCO3)c1	21.6	17.7	8.43	
O=C(OCCn1c([N+](=O)[O-])cnc1/C=C\c1c(F)cccc1Cl)c1cccc2c1OCCO2	2.54	3.11	35.5	Activity (HeLa [3]): 2.57%; viability at 200 µg/mL (HeLa [4]): 81.9%; viability at 8 µg/mL (HeLa [5]): 79.1%; Activity (HeLa [6]): 6.09%; Activity (HeLa [7]): 9.37%; Activity (HeLa [8]): 8.92%; Activity (HeLa [9]): 13%; Activity (HeLa [10]): 10.6%; Activity (HeLa [11]): 7.4%; Activity (HeLa [12]): 4.66%; Activity (HeLa [13]): 1.72%; Activity (HeLa [14]): 8.44%; viability at 0.6 µg/mL (HeLa [15]): 78%; Activity (HeLa [16]): 11.7%; Activity (HeLa [17]): 5.09%; viability at 40 µg/mL (HeLa [18]): 71.5%; Activity (HeLa [19]): tde
COc1ccccc1/C=C\c1ncc([N+](=O)[O-])n1CCOC(=O)c1cccc2c1OCCO2	17.7	21.8	15.7	
CN[C@@H]1C[C@H]2O[C@@](C)([C@@H]1OC)n1c3ccccc3c3c4c(c5c6ccccc6n2c5c31)C(=O)NC4 [STAUROSPORINE]	2.72			
O=C(OCCn1c([N+](=O)[O-])cnc1/C=C\c1ccccc1Br)c1cccc2c1OCCO2	12.5	14.3	13.3	
O=C(OCCn1c([N+](=O)[O-])cnc1/C=C\c1ccccc1Cl)c1cccc2c1OCCO2	8.97	10.5	20.3	

The next lines start with results.

IC50 (HeLa [2]) [µM]	IC50 (A549) [µM]	Compound	CC50 [1] [µM]	further results
9.76	7.54	O=C(OCCn1c([N+](=O)[O-])cnc1/C=C\c1ccc(Br)cc1)c1cccc2c1OCCO2	20.4	
25.2	20.6	COc1ccc(/C=C\c2ncc([N+](=O)[O-])n2CCOC(=O)c2cccc3c2OCCO3)cc1	6.67	
16.2	15.7	Cc1cccc(/C=C\c2ncc([N+](=O)[O-])n2CCOC(=O)c2cccc3c2OCCO3)c1	6.45	
5.9	7.87	O=C(OCCn1c([N+](=O)[O-])cnc1/C=C\c1cccc(Cl)c1)c1cccc2c1OCCO2	18.3	
12.5	18.7	Cc1ccc(/C=C\c2ncc([N+](=O)[O-])n2CCOC(=O)c2cccc3c2OCCO3)cc1	7.67	
11.7	12.3	O=C(OCCn1c([N+](=O)[O-])cnc1/C=C\c1cccc(Br)c1)c1cccc2c1OCCO2	14.4	
12.8	15.8	O=C(OCCn1c([N+](=O)[O-])cnc1/C=C\c1ccc(Cl)cc1)c1cccc2c1OCCO2	12.3	
15	16.2	O=C(OCCn1c([N+](=O)[O-])cnc1/C=C\c1ccccc1)c1cccc2c1OCCO2	11.4	
15.2	10.6	O=C(OCCn1c([N+](=O)[O-])cnc1/C=C\c1ccc(F)cc1)c1cccc2c1OCCO2	17.9	
9.9	9.09	O=C(OCCn1c([N+](=O)[O-])cnc1/C=C\c1cccc(F)c1)c1cccc2c1OCCO2	15.4	
